The results in this text go back to ChEMBL document CHEMBL4376888, “Discovery of Potent, Selective, and Direct Acid Sphingomyelinase Inhibitors with Antidepressant Activity” (J Med Chem, 2020).

Series [1] concerns the target T1, Sphingomyelin phosphodiesterase (Homo sapiens, UniProt P17405).
T1 sequence (P17405 whole entry): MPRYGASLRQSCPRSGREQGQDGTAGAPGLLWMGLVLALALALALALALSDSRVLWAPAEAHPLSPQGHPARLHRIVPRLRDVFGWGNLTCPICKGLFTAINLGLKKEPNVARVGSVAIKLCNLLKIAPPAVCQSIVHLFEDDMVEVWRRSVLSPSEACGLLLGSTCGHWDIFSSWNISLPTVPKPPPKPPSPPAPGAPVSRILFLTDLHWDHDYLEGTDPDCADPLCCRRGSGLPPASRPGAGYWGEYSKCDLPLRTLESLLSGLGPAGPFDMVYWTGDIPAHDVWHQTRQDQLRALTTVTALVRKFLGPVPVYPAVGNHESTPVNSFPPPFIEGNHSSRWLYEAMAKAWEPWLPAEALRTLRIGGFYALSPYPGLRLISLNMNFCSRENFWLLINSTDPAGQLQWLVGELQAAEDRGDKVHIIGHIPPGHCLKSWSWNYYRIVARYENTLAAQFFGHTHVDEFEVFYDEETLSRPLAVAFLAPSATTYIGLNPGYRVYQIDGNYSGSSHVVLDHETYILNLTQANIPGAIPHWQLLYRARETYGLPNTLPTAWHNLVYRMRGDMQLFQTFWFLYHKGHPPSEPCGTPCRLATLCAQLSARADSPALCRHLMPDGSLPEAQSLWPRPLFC
As to the kind of experiment: Inhibition of acid sphingomyelinase (unknown origin).

Series [2] deals with Rattus norvegicus. Briefly: Reversal of reserpine-induced inhibition of neurogenesis in Sprague-Dawley rat hippocampus at 12 mg/kg, ip administered twice daily for 2 weeks by EDU-incorporation assay. The class given is functional, organism-based. In a few lines: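 Reserpine-depressed female SD rats (4 mg/Kg ip daily; drug ip twice daily for two weeks) injected with EdU 8 mg/kg twice in 1 day, killed 96 h later. Frozen brain sections washed with glycine and PBS, Click-iT stained 30 min, Hoechst 33342 30 min; hippocampal proliferation scored by fluorescence microscopy; n = 5.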

Series [3] concerns Rattus norvegicus. Briefly: Antidepressant activity in Sprague-Dawley rat model of reserpine-induced depression assessed as increase in time passing the grid at 12 mg/kg, ip administered twice daily for 2 weeks measured for 5 mins by open field test. The class given is functional, organism-based. An outline of the steps:
(§1)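 Female SD rats (6-8 weeks, 200 g) given reserpine 4 mg/Kg ip daily to induce depression; test agent in 5 % DMSO, 2 % Tween 80, 5 % glucose, ip twice a day for two weeks. Each rat placed in the central square of a 100 cm × 100 cm box (25 squares, walls ~42 cm); centre time, grid crossings, rearing and grooming recorded over 5 min, 7:30–12:00; n = 8.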

For series [4], the system named is Rattus norvegicus. Briefly: Antidepressant activity in Sprague-Dawley rat model of reserpine-induced depression assessed as increase in grooming frequency at 12 mg/kg, ip administered twice daily for 2 weeks measured for 5 mins by open field test. In kind it is functional, organism-based. An outline of the steps:
as §1

The test system of a further series is NIH3T3. Briefly: Cytotoxicity against mouse NIH/3T3 cells assessed as reduction in cell viability after 24 hrs by MTT assay. The note with it: mouse, nih3t3, 24 h. The class given is cell-based. An outline of the steps: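 NIH3T3 cells in DMEM with 10 % FBS at 37 °C, 5 % CO₂, grown overnight, then inhibitor added for 24 h; viability read by MTT.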
(Formazan colour is commonly taken as a measure of viable cells.)

Series [5] has as its system Rattus norvegicus. Briefly: Antidepressant activity in Sprague-Dawley rat model of reserpine-induced depression assessed as reduction in total time spent in center at 12 mg/kg, ip administered twice daily for 2 weeks measured for 5 mins by open field test. The class given is functional, organism-based. An outline of the steps:
as §1

The subject of series [6] is Rattus norvegicus. As to the kind of experiment: Antidepressant activity in Sprague-Dawley rat model of reserpine-induced depression assessed as increase in frequency of upright at 12 mg/kg, ip administered twice daily for 2 weeks measured for 5 mins by open field test. In kind it is functional, organism-based. An outline of the steps:
as §1

Series [7] deals with T1, Sphingomyelin phosphodiesterase. Briefly: Inhibition of human Huh7 cell derived acid sphingomyelinase using NBD-sphingomyelin as substrate after 30 mins by fluorescence based assay. An outline of the steps: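 Cultured cells were lysed in 25 mM Tris-HCl pH 7.4, 5 mM EDTA, sonicated and cleared at 300 g. 400 μg protein incubated with NBD-sphingomyelin in 100 mM sodium acetate pH 4.7, 1% Triton X-100, 40 mM CaCl2, 100 μM ZnCl2. Inhibitors added in DMSO, 37 °C, 30 min. Stopped with chloroform/methanol 2:1; NBD-ceramide fluorescence after TLC.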

The target in series [8] is T2, Sphingomyelin phosphodiesterase 2 (Homo sapiens) (UniProt O60906).
T2 sequence (whole entry): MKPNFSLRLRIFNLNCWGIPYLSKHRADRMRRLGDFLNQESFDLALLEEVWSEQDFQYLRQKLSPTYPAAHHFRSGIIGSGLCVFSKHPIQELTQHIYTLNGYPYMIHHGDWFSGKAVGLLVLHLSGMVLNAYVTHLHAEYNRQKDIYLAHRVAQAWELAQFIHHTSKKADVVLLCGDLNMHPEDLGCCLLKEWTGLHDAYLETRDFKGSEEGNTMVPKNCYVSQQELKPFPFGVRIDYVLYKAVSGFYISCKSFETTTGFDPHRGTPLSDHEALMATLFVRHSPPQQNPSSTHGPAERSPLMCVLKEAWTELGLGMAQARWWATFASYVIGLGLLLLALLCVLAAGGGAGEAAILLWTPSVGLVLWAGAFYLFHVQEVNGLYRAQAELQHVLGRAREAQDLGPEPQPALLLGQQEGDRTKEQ
Briefly: Inhibition of neutral sphingomyelinase (unknown origin) at 100 uM using NBD-sphingomyelin as substrate after 30 mins by fluorescence based assay. An outline of the steps:
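Neutral sphingomyelinase assay run as the ASM cell-extract assay (NBD-sphingomyelin, 37 °C, 30 min, chloroform/methanol extraction, TLC, NBD-ceramide fluorescence). Buffer was 200 mM Tris-HCl pH 7.4 with 10 mM MgCl2 and 10 mM dithiothreitol. Tested at 100 μM.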

In series [9] the target is T1, Sphingomyelin phosphodiesterase. As to the kind of experiment: Inhibition of recombinant human acid sphingomyelinase (His62 to Pro628 residues) using NBD-sphingomyelin as substrate after 30 mins by fluorescence based assay. In a few lines: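 Buffer 100 mM sodium acetate pH 4.7, 1% Triton X-100, 40 mM CaCl2, 100 μM ZnCl2. Inhibitors in DMSO at various concentrations, 37 °C, 30 min. NBD-ceramide fluorescence after chloroform/methanol extraction and TLC.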

Series [10] is described as follows: Solubility of the compound in physiological saline. In kind it is physicochemical. The note with it: buffer.

Calls of active or inactive are those of the source. The rule behind the calls is not given here.

Broadly, the Ki is the equilibrium dissociation constant of an inhibitor or competing ligand from its target. Lower therefore signals tighter binding. As for `CCCCCCCCCCCCC/C=C/[C@H](O)[C@@H](COP(=O)([O-])OCC[N+](C)(C)C)NC(=S)NC(C)(C)C`, the Ki in series [1] came to 70 µM.

Turning to `CN(C)CCC=C1c2ccccc2CCc2ccccc21` [AMITRIPTYLINE], the result with Rattus norvegicus [2], with Rattus norvegicus [3], with Rattus norvegicus [4], in the series with Rattus norvegicus [5] and with Rattus norvegicus [6] was Active. In the series on NIH3T3, the Activity result is “Non-Toxic”.

For orientation: IC50 means the concentration that gives 50% inhibition. With `COc1ccc(C(=O)NO)cc1OCc1ccc(-c2cccnc2)cc1`, the half-maximal inhibitory concentration (IC50) in [7] amounted to 4.97 µM; in series [9], 3.83 µM. In addition, the inhibition result in [8] is “inactive”.

For the compound `CCCCCCCCCCOc1cc(C(=O)NO)on1`, the IC50 in series [7] was found to be 0.36 µM; in series [9], 2.2 µM. In addition, the inhibition result in series [8] is “inactive”.

Turning to `CCCCCCc1ccc(COc2cc(C(=O)NO)ccc2OC)cc1`, the inhibition entry in series [8] is “inactive”. The solubility result in series [10] is “Insoluble”.

With `CCCCCCc1ccc(COc2cccc(C(=O)NO)c2)cc1`, the inhibition entry in [8] is “inactive”. Further, the solubility result in [10] was “Insoluble”.

For the compound `COc1ccc(C(=O)NO)cc1OCc1ccc(-c2noc(-c3ccc(Br)cc3)n2)cc1`, the IC50 in [7] is > 100 µM.

Turning to `O=C(NO)c1cccc(OCc2ccc(-c3noc(-c4ccc(Br)cc4)n3)cc2)c1`, the IC50 in series [7] was > 100 µM.

Consider `O=C(NO)c1cc(OCc2ccc(-c3ccccc3)cc2)no1`, for which the values for the IC50 in series [7] and in series [9] were 0.88 µM and 4.09 µM, respectively. Moreover, the inhibition result in series [8] is “inactive”.

For `O=C(NO)c1cccc(OCc2ccc(-c3cccnc3)cc2)c1`, in [7], the IC50 stood at 52.3 µM.

Consider `COc1ccc(C(=O)NO)cc1OCc1noc(-c2ccc(Cl)cc2)n1`, for which, in series [7], it took 21.6 µM to reach half-maximal inhibition (IC50). For the same compound, the inhibition entry in series [8] is “inactive”.

Consider `COc1ccc(C(=O)NO)cc1OCc1noc(-c2cccc(Cl)c2)n1`, for which 9.22 µM corresponded to half-maximal inhibition in series [7] (IC50). The inhibition result in series [8] was “inactive”.

For `COc1ccc(C(=O)NO)cc1OCc1ccc(-c2ccc(Cl)cc2)cc1`, the IC50 in series [7] amounted to 0.34 µM; in [9], 8.07 µM. For the same compound, the inhibition entry in [8] is “inactive”. In addition, the solubility result in [10] was “Insoluble”.

With `O=C(NO)c1cccc(OCc2ccc(-c3noc(-c4cccc(F)c4)n3)cc2)c1`, in [7], the concentration for half-maximal inhibition (IC50) was > 100 µM.

The compound `CCCCCCCC(N)(P(=O)(O)O)P(=O)(O)O` showed a half-inhibitory concentration (IC50) in series [1] of 0.02 µM.

As to `O=C(NO)c1cccc(OCc2ccc(-c3noc(CCc4ccccc4)n3)cc2)c1`, the IC50 is 1.73 µM in series [7] and 4.25 µM in [9]. Moreover, in series [8], the inhibition entry was “inactive”.

In the case of `COc1ccc(C(=O)NO)cc1OCc1ccc(-c2ccccc2)cc1`, the inhibition entry in series [8] is “inactive”. The solubility result in [10] was “Insoluble”.

Consider `CCc1nc(-c2ccc(COc3cccc(C(=O)NO)c3)cc2)no1`, for which, in [7], the midpoint of inhibition, the IC50, lay at 34.7 µM.

For the compound `O=C(NO)c1cccc(OCc2ccc(-c3noc(Cc4ccccc4)n3)cc2)c1`, the IC50 in [7] came to 7.83 µM; in [9], 4.93 µM.

In the case of `O=C(NO)c1cccc(OCc2ccc(-c3ccccc3)cc2)c1`, the IC50 in series [7] turned out to be 19.6 µM. Moreover, in [8], the inhibition entry was “inactive”. In addition, the solubility result in series [10] was “Insoluble”.

`COc1ccc(-c2nc(COc3cc(C(=O)NO)ccc3OC)no2)cc1OC`: the IC50 in series [7] came to 13.8 µM.

For `O=C(NO)c1cccc(OCc2ccc(-c3ccc(Cl)cc3)cc2)c1`, the results for the concentration for half-maximal inhibition (IC50) in series [7] and in [9] were 8.96 µM and 0.36 µM, respectively. For the same compound, the solubility entry in [10] is listed as “Insoluble”.

In series [1], `CCOc1ccc2oc(-c3cc(Br)cc4c3OCOC4)c(N)c(=O)c2c1` returned a half-maximal inhibitory concentration (IC50) of 3.1 µM.

Turning to `CCCCCCCCCCOc1cc(C(=O)NO)ccc1OC`, the IC50 in [9] came out at 0.89 µM.

As to `O=C(NO)c1cccc(OCc2ccc(-c3noc(-c4ccccc4)n3)cc2)c1`, in series [7], the half-maximal inhibitory concentration (IC50) was > 100 µM.

In the case of `COc1c(O)cc2oc3cc(O)c(CC=C(C)C)c(O)c3c(=O)c2c1CC=C(C)C` [MANGOSTIN], the IC50 in series [7] was 14.1 µM.
